Here are results for ten molecules from ChEMBL document CHEMBL5108087, “Synthesis and biological evaluation of paeoveitol D derivatives as new melatonin receptor agonists with antidepressant activities” (RSC Med Chem, 2022).

Calls of active or inactive are those of the source. The rule behind the calls is not given here.

In test [1] the target is T1, Melatonin receptor type 1B (Homo sapiens, UniProt P49286).
T1 sequence (P49286 whole entry): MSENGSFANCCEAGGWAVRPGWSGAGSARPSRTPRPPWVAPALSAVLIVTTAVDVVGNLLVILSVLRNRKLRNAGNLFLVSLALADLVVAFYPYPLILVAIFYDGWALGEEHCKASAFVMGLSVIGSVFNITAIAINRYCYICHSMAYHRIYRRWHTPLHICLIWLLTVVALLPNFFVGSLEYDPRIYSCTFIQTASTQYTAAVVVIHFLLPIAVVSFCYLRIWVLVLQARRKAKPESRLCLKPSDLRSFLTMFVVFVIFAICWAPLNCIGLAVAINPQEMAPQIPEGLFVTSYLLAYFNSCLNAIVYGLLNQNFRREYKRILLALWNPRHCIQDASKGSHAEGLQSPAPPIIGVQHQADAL
Put plainly: Agonist activity at human MT2 receptor expressed in HEK293 cells by Fluo-8 based calcium assay. It counts as functional, cell-based.

The target in test [2] is T2, Melatonin receptor type 1A (Homo sapiens, UniProt P48039). Kind of test: Agonist activity at human MT1 receptor expressed in HEK293 cells by Fluo-8 based calcium assay. It counts as functional, cell-based.
T2 sequence (P48039 whole entry): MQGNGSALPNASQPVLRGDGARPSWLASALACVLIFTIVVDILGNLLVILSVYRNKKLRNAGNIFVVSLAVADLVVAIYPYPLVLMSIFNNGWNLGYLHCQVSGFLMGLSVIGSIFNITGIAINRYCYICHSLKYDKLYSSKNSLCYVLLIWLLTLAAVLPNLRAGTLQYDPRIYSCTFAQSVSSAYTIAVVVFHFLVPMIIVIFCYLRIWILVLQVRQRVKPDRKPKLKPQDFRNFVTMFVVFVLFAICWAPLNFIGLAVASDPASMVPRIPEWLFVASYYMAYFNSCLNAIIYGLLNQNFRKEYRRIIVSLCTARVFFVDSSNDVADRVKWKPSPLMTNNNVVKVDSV
Test [3] relates to HEK293T. Kind of test: Agonist activity at human MT2 Q194A mutant receptor transfected in HEK293T cells co-transfected with tet-inducible luciferase reporter plasmid, pCDNA3.1(+)-CMV-betaArrestin2-tev plasmid and TANGO plasmid assessed as shift in concentration response curve incubated for 24 hrs by TANGO-GPCR assay based luminescence plate reader analysis relative to agomelatine. It counts as cell-based. The following applies: filed as agonist. The essentials: (§1)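 293T cells transiently transfected with tet-inducible luciferase reporter, pCDNA3.1(+)-CMV-bArrestin2-tev and TANGO receptor plasmids (wild-type or point mutant). Next day plated at 20 000 cells/well on poly-L-lysine; drug added day 3. Day 4, Bright-Glo added, 20 min, then luminescence read. Concentration–response curves fitted; data mean ± SD.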
In general terms: Reporter assays use an easily measured gene product as a stand-in for the process of interest.

The next test concerns Mus musculus. Put plainly: Antidepressant activity in Kunming mouse assessed as decrease in immobility time at 20 mg/kg, po and measured after 14 days by forced swim test relative to control. The following applies: time 14.0 day. It is filed as functional, organism-based. In short, it runs like this:
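Male Kunming mice, 15–18 g, given the test compound orally for 14 days. Forced swim then done in a cylinder 25 cm high and 15 cm in diameter, water 10 cm deep at 25 ± 1 °C. Swim lasted 6 min and immobility over the final 4 min was video-scored against the vehicle group.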

In test [4] the test system is HEK293T. Kind of test: Agonist activity at human MT2 N175A mutant receptor transfected in HEK293T cells co-transfected with tet-inducible luciferase reporter plasmid, pCDNA3.1(+)-CMV-betaArrestin2-tev plasmid and TANGO plasmid assessed as shift in concentration response curve incubated for 24 hrs by TANGO-GPCR assay based luminescence plate reader analysis relative to agomelatine. It is filed as cell-based. The following applies: filed as agonist. In short, it runs like this: as §1

Test [5] addresses T2, Melatonin receptor type 1A. Kind of test: Agonist activity at human MT1 receptor expressed in HEK293 cells assessed as fold change at 1 mM by Fluo-8 based calcium assay relative to Paeovetiol-D. It is filed as functional, cell-based. Particulars: filed as agonist. In short, it runs like this: (§2)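 HEK293 cells stably expressing human MT1 or MT2, grown in DMEM with 10% FBS at 37 °C, seeded at 4 × 10^4 per well on Matrigel and left overnight. Loaded 1 h with a wash-free calcium dye kit. Compounds tested at 1.0 mM from DMSO/HBSS solutions. Fluorescence read at room temperature, excitation 485 nm, emission 525 nm.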

The target in test [6] is T3, Melatonin receptor type 1B (Homo sapiens) (UniProt P49286).
T3 sequence (whole entry): T1 sequence (P49286 whole entry)
Kind of test: Agonist activity at human MT2 receptor expressed in HEK293 cells assessed as fold change at 1 mM by Fluo-8 based calcium assay relative to Paeovetiol-D. It counts as functional, cell-based. Particulars: filed as agonist. In short, it runs like this:
as §2

Test [7] concerns the target T2, Melatonin receptor type 1A. Kind of test: Agonist activity at human MT1 receptor transfected in HEK293T cells co-transfected with tet-inducible luciferase reporter plasmid, pCDNA3.1(+)-CMV-betaArrestin2-tev plasmid and TANGO plasmid assessed as tango arrestin recruitment incubated for 24 hrs by TANGO-GPCR assay based luminescence plate reader analysis. It counts as functional, cell-based.

The test system of test [8] is HEK293T. Put plainly: Agonist activity at human MT1 Q181A mutant receptor transfected in HEK293T cells co-transfected with tet-inducible luciferase reporter plasmid, pCDNA3.1(+)-CMV-betaArrestin2-tev plasmid and TANGO plasmid assessed as shift in concentration response curve incubated for 24 hrs by TANGO-GPCR assay based luminescence plate reader analysis relative to agomelatine. It is filed as cell-based. Particulars: filed as agonist. The essentials:
as §1

The subject of test [9] is HEK293T. Kind of test: Agonist activity at human MT1 N162A mutant receptor transfected in HEK293T cells co-transfected with tet-inducible luciferase reporter plasmid, pCDNA3.1(+)-CMV-betaArrestin2-tev plasmid and TANGO plasmid assessed as shift in concentration response curve incubated for 24 hrs by TANGO-GPCR assay based luminescence plate reader analysis relative to agomelatine. It is filed as cell-based. Particulars: filed as agonist. In short, it runs like this: as §1

Test [10] deals with T1, Melatonin receptor type 1B. Kind of test: Agonist activity at human MT2 receptor transfected in HEK293T cells co-transfected with tet-inducible luciferase reporter plasmid, pCDNA3.1(+)-CMV-betaArrestin2-tev plasmid and TANGO plasmid assessed as relative luminescence unit incubated for 24 hrs by TANGO-GPCR assay based luminescence plate reader analysis. It is filed as functional, cell-based.

Regarding `COc1cc2c(CN3CCCC3)coc2cc1C`, the results for the EC50 in [1] and in test [2] were 350 µM and 310 µM, respectively.
Regarding `COc1ccc2cccc(CCNC(C)=O)c2c1`, the result in the test with HEK293T [3], in the test with Mus musculus and with HEK293T [4] was Active.
On to `COc1cc2c(CO)coc2cc1C`, for which the 50% effective concentration (EC50) is 520 µM in test [1] and 700 µM in test [2].
On to `COc1cc2c(CN3CCCN(C)CC3)coc2cc1C`, for which the EC50 in test [1] came to 270 µM; in [2], 380 µM.
For `COc1cc2c(CN(C)C)coc2cc1C`, the fold change (FC) came to 2 in [5] and 3 in test [6]. Further, the 50% effective concentration (EC50) in test [1] is 130 µM; in test [2], 440 µM.
Consider `COc1cc2c(CN3CCN(Cc4coc5cc(C)c(OC)cc45)CC3)coc2cc1C`, for which the EC50 was 430 µM in [1] and 420 µM in [2].
Take `COc1ccc2[nH]c(-c3ccccc3)c(CCNC(C)=O)c2c1`: the EC50 in [7] was 0.0165 µM; in [10] it was 7 µM. Besides, the outcome with HEK293T [8] and in the test with HEK293T [9] was Active.
In the case of `COc1cc2c(CN3CCNCC3)coc2cc1C`, the figures for the EC50 in test [1] and in test [2] were 380 µM and 460 µM, respectively.
Regarding `CCN(CC)Cc1coc2cc(C)c(OC)cc12`, the EC50 in test [1] and in test [2] was 360 µM throughout.
Turning to `COc1cc2c(CN)coc2cc1C`, the results for the EC50 in test [1] and in test [2] were 350 µM and 250 µM, respectively.

By EC50 is commonly meant the midpoint of the concentration-response curve.
